Data reported in ChEMBL document CHEMBL3627693, “Novel aminotetrazole derivatives as selective STAT3 non-peptide inhibitors” (Eur J Med Chem, 2015).
Activity calls are given as the source filed them. The calls are words filed in the database; no cut-off is given here.

Assays:
[1] = molecular target: T1, Signal transducer and activator of transcription 3 (Homo sapiens, UniProt P40763); test: Inhibition of STAT3 (unknown origin) expressed in Oncostatin M induced human HeLa cells at 50 uM incubated for 1 hr by luciferase reporter gene assay; assay type: cell-based
[2] = molecular target: T2, Signal transducer and activator of transcription 1-alpha/beta (Homo sapiens) (UniProt P42224); test: Inhibition of STAT1 (unknown origin) expressed in IFN-gamma induced human HeLa cells at 50 uM incubated for 1 hr by luciferase reporter gene assay; assay type: cell-based
T2 sequence (whole entry): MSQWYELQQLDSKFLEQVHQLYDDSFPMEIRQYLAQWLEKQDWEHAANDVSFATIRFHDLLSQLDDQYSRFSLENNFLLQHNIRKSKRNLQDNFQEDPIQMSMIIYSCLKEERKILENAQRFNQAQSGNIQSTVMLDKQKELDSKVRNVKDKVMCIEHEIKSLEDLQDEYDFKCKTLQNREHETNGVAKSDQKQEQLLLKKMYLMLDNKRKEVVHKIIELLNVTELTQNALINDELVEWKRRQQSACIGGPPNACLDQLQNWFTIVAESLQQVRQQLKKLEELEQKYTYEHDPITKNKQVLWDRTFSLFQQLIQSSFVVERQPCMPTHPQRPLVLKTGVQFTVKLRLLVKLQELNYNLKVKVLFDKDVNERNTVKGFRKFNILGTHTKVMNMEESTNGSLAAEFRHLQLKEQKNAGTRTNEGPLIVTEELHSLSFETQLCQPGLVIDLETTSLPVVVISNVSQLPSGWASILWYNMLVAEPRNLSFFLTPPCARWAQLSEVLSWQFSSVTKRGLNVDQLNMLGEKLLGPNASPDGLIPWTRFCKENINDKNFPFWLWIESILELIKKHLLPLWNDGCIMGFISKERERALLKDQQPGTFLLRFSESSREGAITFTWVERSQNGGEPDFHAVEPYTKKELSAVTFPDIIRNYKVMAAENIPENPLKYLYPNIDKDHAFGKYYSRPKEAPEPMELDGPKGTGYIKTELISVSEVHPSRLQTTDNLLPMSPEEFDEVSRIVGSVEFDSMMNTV

[3] = molecular target: T1, Signal transducer and activator of transcription 3; test: Displacement of fluorescent peptide 5-FAM-G(pTyr)LPQTV-CONH2 from GST-tagged full-length human STAT3 preincubated for 60 mins followed by fluorescent peptide addition measured after 30 mins by fluorescence polarization assay
Outline: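 Full-length GST-STAT3 (100 nM) preincubated 60 min at room temperature with compound at various concentrations or vehicle, in 50 mM NaCl, 10 mM Hepes pH 7.5, 1 mM EDTA, 0.01% Triton X-100, 2 mM DTT. Labelled peptide then added to 10 nM final, 30 min room temperature. FP read with excitation 480, emission 535 (P and S pol).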

[4] = molecular target: T2, Signal transducer and activator of transcription 1-alpha/beta (Homo sapiens); test: Displacement of fluorescent peptide 5-FAM-G(pTyr)YIKTE- CONH2 from GST-tagged human STAT1b preincubated for 60 mins followed by fluorescent peptide addition measured after 30 mins by fluorescence polarization assay
Outline: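 GST-tagged human STAT1b preincubated 60 min at room temperature with compound at various concentrations or vehicle in 50 mM NaCl, 10 mM Hepes pH 7.5, 1 mM EDTA, 0.01% Triton X-100, 2 mM DTT. Labelled peptide added to 10 nM final, 30 min room temperature. Fluorescence polarization read with excitation 480, emission 535.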

T1 sequence (P40763 whole entry): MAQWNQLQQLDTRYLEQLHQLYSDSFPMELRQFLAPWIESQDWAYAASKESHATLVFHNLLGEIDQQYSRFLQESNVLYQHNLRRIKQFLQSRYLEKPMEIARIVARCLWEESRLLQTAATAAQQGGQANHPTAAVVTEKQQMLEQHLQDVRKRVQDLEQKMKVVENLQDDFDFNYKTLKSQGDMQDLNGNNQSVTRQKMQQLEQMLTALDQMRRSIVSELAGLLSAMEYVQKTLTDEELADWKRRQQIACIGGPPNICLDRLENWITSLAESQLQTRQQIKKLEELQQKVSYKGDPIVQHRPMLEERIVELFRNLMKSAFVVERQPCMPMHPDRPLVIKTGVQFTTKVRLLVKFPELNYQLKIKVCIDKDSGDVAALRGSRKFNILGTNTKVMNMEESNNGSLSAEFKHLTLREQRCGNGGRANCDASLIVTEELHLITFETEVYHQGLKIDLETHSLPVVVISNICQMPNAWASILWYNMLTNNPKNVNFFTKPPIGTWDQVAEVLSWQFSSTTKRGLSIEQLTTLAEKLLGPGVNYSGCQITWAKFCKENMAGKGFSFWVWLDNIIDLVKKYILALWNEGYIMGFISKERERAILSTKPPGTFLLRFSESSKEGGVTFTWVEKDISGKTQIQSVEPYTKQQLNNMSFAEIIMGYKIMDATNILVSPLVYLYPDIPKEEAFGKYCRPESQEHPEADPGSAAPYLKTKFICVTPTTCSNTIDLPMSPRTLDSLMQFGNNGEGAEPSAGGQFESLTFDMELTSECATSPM

Row | inhibition [1] | inhibition [2] | Activity [3] | Activity [4] | Compound
1 | 48% | 0% |  |  | COc1cc(CNc2nn[nH]n2)cc(Br)c1OCc1ccc([N+](=O)[O-])cc1
2 | 11.9% | 0% |  |  | COc1cc(CNc2nn[nH]n2)cc(Cl)c1OCc1ccc(C(C)(C)C)cc1
3 | 25.7% | 9.5% |  |  | COc1cc(CNc2nn[nH]n2)cc(Cl)c1OCc1ccc(C(N)=O)cc1
4 | 58.8% | 11.8% |  |  | COc1cc(CNc2nn[nH]n2)cc(Br)c1OCc1ccc(C)cc1
5 | Active |  |  |  | COC(=O)Cc1c(C)c2ccc(OCc3nn[nH]n3)cc2oc1=O
6 | 37.6% | 4.4% |  |  | COc1cc(CNc2nn[nH]n2)cc(Cl)c1OCc1ccc(Cl)cc1
7 | 53.9% | 11.1% | Active | inactive | COc1cc(CNc2nn[nH]n2)cc(Cl)c1OCc1ccc(C)cc1
8 | 40.2% | 12.9% |  |  | COc1cc(CC(C(=O)O)c2nn[nH]n2)cc(Cl)c1OCc1ccc(C)cc1 (configuration not stated)
9 | 31% | 1.1% |  |  | COc1cc(CNc2nn[nH]n2)cc(Cl)c1OCc1ccccc1[N+](=O)[O-]
10 | 2.6% | 13.9% |  |  | COc1cc(CNc2nn[nH]n2)cc(Cl)c1OCc1ccc(-n2nc(C)cc2C)cc1
11 | 40.1% |  |  |  | COc1cc(CNc2nn[nH]n2)cc(Cl)c1OCc1ccc([N+](=O)[O-])cc1[N+](=O)[O-]
12 | 40.1% | 9.2% | Active |  | COc1cc(CNc2nn[nH]n2)cc(Cl)c1OCc1cccc([N+](=O)[O-])c1
13 | 51.1% | 11.7% |  |  | COc1cc(CNc2nn[nH]n2)cc(Cl)c1OCc1ccc(OC(F)(F)F)cc1
14 | 20.4% | 0% |  |  | COc1ccc([N+](=O)[O-])cc1COc1c(Cl)cc(CNc2nn[nH]n2)cc1OC
15 | 51.5% | 0% |  |  | COC(=O)c1ccc(COc2c(Cl)cc(CNc3nn[nH]n3)cc2OC)cc1
16 | 19.6% | 16.5% |  |  | COc1c(OCc2ccc([N+](=O)[O-])cc2)c(Cl)cc(CNc2nn[nH]n2)c1[N+](=O)[O-]
17 | 37.4% | 13.2% |  |  | COc1cc(CNc2nn[nH]n2)cc(Cl)c1OCc1ccc(C#N)cc1
18 | 50.7% | 1.2% |  |  | COc1cc(CNc2nn[nH]n2)cc(Cl)c1OCc1ccc(F)cc1
19 | 15.9% | 15% |  |  | COc1cc(CNc2nn[nH]n2)cc(Cl)c1OCc1cccc(C(N)=O)c1
20 | 36.9% | 10% |  |  | COc1cc(CNc2nn[nH]n2)cc(Cl)c1OCc1cccc(C(=O)O)c1
21 | 0% | 9.7% |  |  | COc1cc(CNc2nn[nH]n2)cc(Cl)c1OCc1ccc(SC)cc1
22 | 36% | 6.4% |  |  | COc1cc(CNc2nn[nH]n2)cc([N+](=O)[O-])c1OCc1ccc([N+](=O)[O-])cc1
23 | 49.2% | 0% |  |  | COC(=O)c1cccc(COc2c(Cl)cc(CNc3nn[nH]n3)cc2OC)c1
24 | 32.8% | 0% |  |  | COc1cc(CCc2nn[nH]n2)cc(Cl)c1OCc1ccc(C)cc1
25 | Active |  |  |  | COc1cc(CNc2nn[nH]n2)ccc1OCc1c(Cl)cccc1Cl
26 | 43% | 0% |  |  | COc1cc(CNc2nn[nH]n2)ccc1OCc1ccc(C)cc1
27 | 52.1% | 0% |  |  | COc1cc(CNc2nn[nH]n2)cc(I)c1OCc1ccc([N+](=O)[O-])cc1
28 | 62.7% | 16.5% |  |  | COc1cc(CNc2nn[nH]n2)cc(I)c1OCc1ccc(C)cc1
29 | 41.1% | 12.9% |  |  | COc1cc(CNc2nn[nH]n2)cc(Cl)c1OCc1ccc(C(=O)O)cc1
30 | 45.1% | 19.2% |  |  | COc1cc(CNc2nn[nH]n2)cc(OC)c1OCc1ccc([N+](=O)[O-])cc1

The next lines start with the compound.

Row | Compound | inhibition [1] | inhibition [2] | Activity [3] | Activity [4]
31 | CC1CCc2c(sc3ncn(Cc4ccc(C(=O)O)cc4)c(=O)c23)C1 (configuration not stated) | Active |  |  | 
32 | CCc1cc2c(cc1COc1c(Cl)cc(CNc3nn[nH]n3)cc1OC)C(C)(C)CCC2(C)C | 77% | 72.7% |  | 
33 | Clc1cc(CNc2nn[nH]n2)cc(OCCCc2ccccc2)c1OCc1ccccc1 | 26.9% | 11.1% |  | 
34 | C=CCN1C(=O)C(CC(=O)Nc2ccc(C(=O)O)cc2)S/C1=N/c1cccc(Cl)c1 (configuration not stated) | Active |  |  | 
35 | COc1cc(C=O)cc(Cl)c1OCc1ccc([N+](=O)[O-])cc1 | 66.4% | 62.3% | Active | Active
36 | COc1cc(CNc2nn[nH]n2)cc(Cl)c1OCc1cccc(COc2ccccc2)c1 | 0.7% | 0% |  | 
37 | COc1cc(CNc2nn[nH]n2)cc(Cl)c1OCc1ccc(-c2csc(C)n2)cc1 | 0% | 0% |  | 
38 | COc1cc(CC(C(=O)O)C(=O)O)cc(Cl)c1OCc1ccc(C)cc1 | 14.8% | 24.5% |  | 
39 | Oc1cc(CNc2nn[nH]n2)cc(Cl)c1OCc1ccccc1 | 30.8% | 20.4% |  | 
40 | CCOc1cc(CNc2nn[nH]n2)cc(I)c1OCc1ccc([N+](=O)[O-])cc1 | 32.4% | 15.1% |  | 
41 | COc1cc(CN2C(=O)c3ccccc3C2=O)cc(Cl)c1OCc1ccc([N+](=O)[O-])cc1 | 95.9% | 44.5% |  | 
42 | O=C(O)c1ccc(NC(=O)C2CC(=O)N(CCc3ccccc3)/C(=N/c3ccccc3)S2)cc1 (configuration not stated) | Active |  |  | 
43 | CCOc1cc(CNc2nn[nH]n2)cc(Cl)c1OCc1ccc([N+](=O)[O-])cc1 | 20.4% | 34.8% |  | 
44 | CCCCCCCCCOc1cc(COc2c(Cl)cc(CNc3nn[nH]n3)cc2OC)ccc1[N+](=O)[O-] | 82.7% | 72.9% |  | 
45 | C[C@@H]1CC(=O)c2c(ccc3c2C(=O)c2cccc(O)c2C3=O)C1 | 71% | 13.1% |  | 
46 | COc1cc(CNc2nn[nH]n2)cc(Cl)c1OC(C)c1ccccc1 (configuration not stated) | 0% | 0% |  | 

Row | Compound | inhibition [1] | inhibition [2] | Activity [3] | Activity [4]
47 | COc1cc(CN(CC(=O)O)Cc2cc(Cl)c(OCc3ccc(C)cc3)c(OC)c2)cc(Cl)c1OCc1ccc(C)cc1 | 54.7% | 46% |  | 
48 | COc1cc(CNC#N)cc(Cl)c1OCc1ccc([N+](=O)[O-])cc1 | 91.8% | 48.8% | Active | Active
49 | COc1cc(C=O)cc(Cl)c1OCc1ccc(C)cc1 | 52.4% | 31.4% | Active | Active
50 | COc1cc(CNc2nn[nH]n2)cc(Cl)c1OCc1ccc(-c2nccs2)cc1 | 0% | 0% |  | 
51 | COc1cc(NC#N)cc(Cl)c1OCc1ccc(C)cc1 | 50.2% | 10.8% | inactive | Active
52 | COc1cc(CNc2nn[nH]n2)cc(Cl)c1OCc1ccc(C(F)(F)F)cc1 | 48.5% | 11.5% |  | 
53 | CC(C)COC(=O)CN1C(=O)S/C(=C\c2ccc(C(=O)O)cc2)C1=O | Active |  |  | 
54 | COc1cc(CNc2nn[nH]n2)cc(Cl)c1OCc1ccc(OC2CCOCC2)cc1 | 4.1% | 0% |  | 
55 | COc1cc(CNc2nn[nH]n2)cc(Cl)c1OCc1cccc(-c2ccccc2)c1 | 8.2% | 0% |  | 
56 | COc1cc(CC(c2nn[nH]n2)c2nn[nH]n2)cc(Cl)c1OCc1ccc(C)cc1 | 38.6% | 17.7% |  | 
57 | CCCCCCOc1cc(COc2c(Cl)cc(CNc3nn[nH]n3)cc2OC)ccc1[N+](=O)[O-] | 60.1% | 59.3% |  | 
58 | O=[N+]([O-])c1ccc(COc2c(O)cc(CNc3nn[nH]n3)cc2Cl)cc1 | 25.3% | 0.6% |  | 
59 | COc1cc(CO)cc(Cl)c1OCc1ccc([N+](=O)[O-])cc1 | 66.4% | 43.6% |  | 
60 | COc1cc(CNCC(=O)O)cc(Cl)c1OCc1ccc([N+](=O)[O-])cc1 | 15.3% | 13.1% |  | Active
61 | CCCOc1cc(COc2c(Cl)cc(CNc3nn[nH]n3)cc2OC)ccc1[N+](=O)[O-] | 38.3% | 2.8% |  | 
